# Assay results from ChEMBL document CHEMBL1122366, “Potential antiatherosclerotic agents. 3. Substituted benzoic and non benzoic acid analogues of cetaben” (1983).
# Columns and labels:
# Rattus norvegicus [1] = test: In vivo sterol lowering activity when dosed as 0.01 % of the diet; format: functional
# Method in brief: (§1)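 Normal rats were dosed in the diet. Serum sterol and triglyceride levels were measured and expressed as the mean percent of control values. Significance versus control was reported at p < 0.05, 0.01 and 0.001.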
# Rattus norvegicus [2] = test: In vivo sterol lowering activity at dose of 0.10 % of the diet; format: functional; method in brief: as §1
# Rattus norvegicus [3] = test: In vivo triglyceride lowering activity dosed at 0.10 % of the diet.; format: functional; method in brief: as §1
# Rattus norvegicus [4] = test: In vivo triglyceride lowering activity when dosed as 0.01 % of the diet; format: functional; method in brief: as §1
# [5] = target: T1, Sterol O-acyltransferase 1 (Rattus norvegicus) (UniProt O70536); test: In vitro inhibition of acyl coenzyme A:cholesterol acyltransferase; parameters: concentration or dose not given beside the values; settings: concentration not given here
# T1 sequence (whole entry): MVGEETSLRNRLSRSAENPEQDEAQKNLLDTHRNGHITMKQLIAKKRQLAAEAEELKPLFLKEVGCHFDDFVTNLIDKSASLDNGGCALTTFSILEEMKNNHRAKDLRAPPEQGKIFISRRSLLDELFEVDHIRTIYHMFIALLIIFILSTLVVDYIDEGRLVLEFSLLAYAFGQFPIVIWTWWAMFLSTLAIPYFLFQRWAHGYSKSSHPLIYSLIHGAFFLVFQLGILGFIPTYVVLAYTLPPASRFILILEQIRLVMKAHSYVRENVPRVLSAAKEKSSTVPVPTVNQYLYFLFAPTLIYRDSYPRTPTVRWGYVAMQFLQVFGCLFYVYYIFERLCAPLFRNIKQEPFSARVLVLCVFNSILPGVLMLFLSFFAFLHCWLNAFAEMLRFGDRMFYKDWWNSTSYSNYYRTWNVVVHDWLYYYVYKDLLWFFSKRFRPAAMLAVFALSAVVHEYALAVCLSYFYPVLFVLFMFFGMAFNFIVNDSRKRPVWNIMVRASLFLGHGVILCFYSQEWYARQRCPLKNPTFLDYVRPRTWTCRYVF
# Method in brief: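 Enzyme fatty acyl-CoA:cholesterol acyltransferase (ACAT), assayed in vitro at a single drug concentration of 5.2 μg/mL. The value is the mean percent inhibition of enzyme activity.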
# Rattus norvegicus [6] = test: In vivo triglyceride lowering activity when dosed at 0.03 % of the diet; format: functional; method in brief: as §1
# Rattus norvegicus [7] = test: In vivo sterol lowering activity when dosed as 0.03 % of the diet; format: functional; method in brief: as §1
SMILES,inhibition [5],"serum sterol level, % of control (Rattus norvegicus [1])","serum sterol level, percent of control (Rattus norvegicus [2])","serum triglyceride, percent of control (Rattus norvegicus [3])","serum triglyceride level, percent of control (Rattus norvegicus [4])","serum triglyceride level, percent of control (Rattus norvegicus [6])","serum sterol level, percent of control (Rattus norvegicus [7])",Diet (Rattus norvegicus [6])
CCCCCCCCCCCCCCCCN(C=O)c1ccc(C(=O)OCC)cc1,9%,101%,96%,75%,102%,90%,117%,
CCCCCCCCCCCCCCCCNc1ccc(C(=O)O)c(C)c1,38%,101%,103%,105%,112%,121%,100%,
CCCCCCCCCCCCCCN(CC)c1ccc(C(=O)O)cc1,< 38%,93%,88%,80%,90%,92%,98%,
CCCCCCCCCCCCCCCCNc1ccc(C(=O)Nc2ccc(C(=O)O)cc2)cc1,12%,95%,100%,103%,85%,121%,<87%,
CCCCCCCCCCCCCCCCNc1ccc(C(=O)OC2CCCCO2)cc1 (stereo not given),0%,91%,<74%,<54%,108%,,<76%,98%
CCCCCCCCCCCCCCCCNc1cc(C(=O)[O-])c(C(=O)[O-])c(C(=O)[O-])c1.[Na+].[Na+].[Na+],< 24%,100%,97%,93%,82%,<68%,100%,
CCCCCCCCCCCCCCCCNc1ccc(C(=O)NS(=O)(=O)c2ccc([N+](=O)[O-])cc2)cc1,< 43%,105%,<82%,108%,92%,<79%,94%,
CCCCCCCCCCCCCCCCNc1ccc(C(=O)C(C#N)C(=O)OCC)cc1 (stereo not given),< 40%,115%,100%,105%,83%,90%,100%,
CCCCCCCCCCCCCCCCNc1ccc(C2=NCCO2)cc1,0%,100%,86%,76%,103%,94%,100%,
CCCCCCCCCCCCCCCCNc1ccc(C(=O)OCC(CO)OC(C)=O)cc1 (stereo not given),28%,118%,86%,<47%,90%,<71%,85%,
CCCCCCCCCCCCCCCCNc1ccc(C(=O)OCC(=O)OCC)cc1,15%,<80%,<66%,72%,92%,76%,<81%,
CCCCCCCCCCCCCCCCN(C(C)=O)c1ccc(C(OC(C)=O)C(N)=O)cc1 (stereo not given),< 40%,109%,110%,89%,93%,86%,111%,
CCCCCCCCCCCCCCCCNc1ccc(C(=O)C(C)C(=O)OCC)cc1 (stereo not given),21%,100%,<73%,<66%,87%,88%,87%,
CCCCCCCCCCCCCCCCNc1ccc(C2=NCCCO2)cc1,2%,97%,<87%,<68%,99%,127%,100%,
CCCCCCCCCCCCCCCCNc1ccc(C(=O)O)c(OCCCCCCCCCCCCCCCC)c1,6%,90%,95%,84%,126%,82%,99%,
CCCCCCCCCCCCCCCCNc1ccc(C(=O)C(C)(C)C(=O)OCC)cc1,0%,94%,90%,101%,101%,<65%,103%,
CCCCCCCCCCCCCCCCNC1CCC(C(=O)OC)CC1 (stereo not given),< 37%,99%,<71%,<63%,78%,88%,92%,
CCCCCCCCCCCCCCCCN(C=O)c1ccc(C(=O)O)cc1,12%,<89%,105%,78%,77%,100%,96%,

# More lines, main results first:
inhibition [5],SMILES,"serum sterol level, % of control (Rattus norvegicus [1])","serum sterol level, percent of control (Rattus norvegicus [2])","serum triglyceride, percent of control (Rattus norvegicus [3])","serum triglyceride level, percent of control (Rattus norvegicus [4])","serum triglyceride level, percent of control (Rattus norvegicus [6])","serum sterol level, percent of control (Rattus norvegicus [7])",Diet (Rattus norvegicus [6])
< 30%,CCCCCCCCCCCCCCCCNc1ccc(C=O)cc1,91%,<85%,<53%,<66%,<64%,92%,
14%,CCCCCCCCCCCCCCCCNc1ccc(C(=O)OCCCO)cc1,94%,<68%,<46%,<67%,<74%,<82%,
< 24%,CCCCCCCCCCCCCCCCNc1ccc(C(=O)OCC(=O)OC)cc1,84%,<71%,74%,79%,72%,<76%,
12%,Br.CCCCCCCCCCCCCCCCNc1ccc(OC(C)=O)cc1,92%,91%,117%,108%,146%,95%,
< 35%,CCCCCCCCCCCCCCCCNc1ccc(C(=O)NC(C)=O)cc1,93%,91%,74%,86%,73%,<87%,
< 27%,CCCCCCCCCCCCCCCCNc1ccc(C(C)(C)C(=O)O)cc1,93%,107%,116%,109%,121%,111%,
< 24%,CCCCCCCCCCCCCCCCNc1ccc(C(=O)NN)cc1,110%,116%,84%,108%,84%,105%,
6%,CCCCCCCCCCCCCCCCNc1ccc(C(=O)C[S+](C)[O-])cc1 (stereo not given),95%,,,<64%,<55%,95%,
